ChEMBL document CHEMBL1121553, “Substituted 6,7-dihydroimidazo[1,2-a]purin-9(4H)-ones” (J Med Chem, 1980)
Converted amounts (≈) assume the structure as drawn. Values belong to the compound of their own block, whether it stands above or below them. The source made the active and inactive calls. No cut-off for these calls is given here.

Tests used:
Cavia porcellus [1] = species on record: Cavia porcellus; assay: In vitro bronchodilator activity in isolated guinea pig tracheal spiral preparation; type: functional; details: Trachea
How it was run: (§1)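 Guinea pig tracheal spiral held under 1.0 g tension, equilibrated 90–120 min to maximal spontaneous tonus. One drug concentration per spiral, ≥3 trials per concentration. Relaxation was expressed as % of that produced by papaverine (10 µg/mL) in the same tissue. Concentrations are bath values in µg/mL; the 50%-relaxation concentration was obtained by regression.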

Rattus norvegicus [2] = assay: In vivo bronchodilator activity in methacholine (intravenous) induced bronchospasm in male Harlan-Sprague-Dawley rats when administered intraduodenally; type: functional
Cavia porcellus [3] = species on record: Cavia porcellus; assay: Evaluation of in vitro bronchodilator activity in isolated guinea pig tracheal spiral preparation; type: functional; details: Trachea; how it was run: as §1
Rattus norvegicus [4] = assay: Antiallergic activity by passive cutaneous anaphylaxis test in ovalbumin sensitized male Harlan-Sprague-Dawley rats administered perorally; type: functional; details: po
How it was run: (§2)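 Donor rats got egg albumin im (1 mg/rat) plus killed B. pertussis vaccine ip (2 × 10¹⁰ organisms/rat) and were bled 10–12 days later for IgE-rich antiserum. Recipient rats (100–150 g) were sensitized intradermally with 0.1 mL of 1:2.5 and 1:10 antiserum dilutions.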

Rattus norvegicus [5] = assay: In vivo bronchodilator activity in methacholine (intravenous) induced bronchospasm in male Harlan-Sprague-Dawley rats when administered intraduodenally; statistically significant inhibition of < 50% at thr stated dose; type: functional
Rattus norvegicus [6] = assay: Antiallergic activity was evaluated by inhibition of allergen-induced bronchospasm in male Harlan-Wistar rats when administered intraduodenally 15 min prior to antigen challenge; type: functional; details: intraduodenal
Rattus norvegicus [7] = assay: Antiallergic activity was evaluated by passive cutaneous anaphylaxis test in egg albumin sensitized male Harlan-Sprague-Dawley rats when administered perorally; type: functional; details: po; how it was run: as §2
Rattus norvegicus [8] = assay: Antiallergic activity by passive cutaneous anaphylaxis test in ovalbumin sensitized male Harlan-Sprague-Dawley rats at 25 mg/kg oral dose (inactive); type: functional, organism-based; design: dose 25 mg/kg; how it was run: as §2
Rattus norvegicus [9] = assay: In vivo bronchodilator effect on (intravenous) methacholine-induced bronchospasm in male Harlan-Sprague-Dawley rats at 10 mg/kg intraduodenal dose (inactive); type: functional, organism-based; design: dose 10 mg/kg
Rattus norvegicus [10] = species on record: Rattus norvegicus; assay: Antiallergic activity in in vitro antigen-induced histamine release from isolated mast cells; type: functional, cell-based
How it was run: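 Peritoneal lavage cells from male Harlan-Sprague-Dawley rats (200–300 g), collected in HBSS with 0.1% human albumin and 5 mM phosphate. Cells were sensitized 2 h at 37 °C in rat antiserum with heparin, then challenged with EA; drug was added together with antigen at several concentrations, 4 trials each. After 10 min, histamine was measured fluorimetrically and % inhibition calculated vs drug-free release.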

Rattus norvegicus [11] = assay: Antiallergic activity by passive cutaneous anaphylaxis test in rats by intravenous administration; type: functional; how it was run: as §2
Rattus norvegicus [12] = assay: Antiallergic activity by passive cutaneous anaphylaxis test in ovalbumin sensitized male Harlan-Sprague-Dawley rats administered orally; type: functional; details: po; how it was run: as §2
Rattus norvegicus [13] = assay: Antiallergic activity by passive cutaneous anaphylaxis test in ovalbumin sensitized male Harlan-Sprague-Dawley rats by oral dose; type: functional; how it was run: as §2
Rattus norvegicus [14] = assay: Percent inhibition of PCA reaction at 33 mg/kg oral dose after 24 hr r; type: functional
Rattus norvegicus [15] = assay: Antiallergic activity by passive cutaneous anaphylaxis test in rats by intraduodenal administration; type: functional
How it was run: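 Recipient male Harlan-Sprague-Dawley or Wistar rats (100–150 g) received 0.1 mL intradermal antiserum at 1:2.5 and 1:10. Donor antiserum came from rats given egg albumin 1 mg im plus killed B. pertussis 2 × 10¹⁰ ip, bled 10–12 days later. After 48 h, drug went intraduodenally under anesthesia, then iv egg albumin 25 mg/kg with Evans blue 25 mg/kg. Read-out was spot-diameter inhibition versus controls, ≥5 rats/dose; ED50 was estimated.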

Rattus norvegicus [16] = species on record: Rattus norvegicus; assay: Antiallergic activity by passive cutaneous anaphylaxis test in vitro in rats; type: functional
How it was run: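 Peritoneal mast cells were lavaged from male Harlan-Sprague-Dawley rats (200–300 g) with HBSS containing 0.1% albumin and 5 mM phosphate. Cells were sensitized with IgE antiserum plus heparin for 2 h at 37 °C, then challenged with egg albumin, drug added simultaneously. After 10 min, histamine was measured fluorimetrically; inhibition versus no-drug release, four trials per concentration.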

IC50 (Cavia porcellus [1]): 17.5 µg/mL (≈ 61.3 µM)
SMILES: O=C1c2[nH]cnc2N(Cc2ccc(F)cc2)C2=NCCN12

IC50 (Cavia porcellus [1]): ~200 µg/mL (≈ 854 µM)
SMILES: CC(C)CN1C2=NCCN2C(=O)c2[nH]nnc21
ED50 (Rattus norvegicus [4]): > 30 mg/kg
ED50 (Rattus norvegicus [5]): > 30 mg/kg

IC50 (Cavia porcellus [1]): 49 µg/mL (≈ 162 µM)
SMILES: O=C1c2[nH]cnc2N(Cc2ccccc2Cl)C2=NCCN12

IC50 (Cavia porcellus [3]): 24.5 µg/mL (≈ 84.7 µM)
SMILES: CCCCCCCCN1C2=NCCN2C(=O)c2[nH]cnc21

IC50 (Cavia porcellus [1]): 15.5 µg/mL (≈ 43.3 µM)
SMILES: CCCCn1cnc2c1C(=O)N1CCN=C1N2Cc1ccc(Cl)cc1
ED50 (Rattus norvegicus [5]): > 10 mg/kg

IC50 (Cavia porcellus [1]): 6.3 µg/mL (≈ 27 µM)
SMILES: CC(C)CN1C2=NCCN2C(=O)c2[nH]cnc21
ED50 (Rattus norvegicus [13]): > 25 mg/kg

IC50 (Rattus norvegicus [16]): 490 µM
IC50 (Cavia porcellus [1]): 14 µg/mL (≈ 46.4 µM)
SMILES: O=C1c2[nH]cnc2N(Cc2ccc(Cl)cc2)C2=NCCN12
inhibition in vivo at 33 mg/kg (Rattus norvegicus [14]): 11.5%
ED50 (Rattus norvegicus [15]): 8.4 mg/kg
ED50 (Rattus norvegicus [6]): 0.9 mg/kg
ED50 (Rattus norvegicus [11]): 2.4 mg/kg

More lines, now with the values behind:

SMILES: CSC1=C2N=CN=C2N(Cc2ccc(Cl)cc2)C2=NCCN21
ED50 (Rattus norvegicus [2]): > 30 mg/kg
IC50 (Cavia porcellus [3]): 8.1 µg/mL (≈ 24.4 µM)

SMILES: CSc1nc2c([nH]1)N(Cc1ccc(Cl)cc1)C1=NCCN1C2=O
ED50 (Rattus norvegicus [2]): > 30 mg/kg
IC50 (Cavia porcellus [3]): 13.7 µg/mL (≈ 39.4 µM)

SMILES: CCc1nc2c([nH]1)N(CC(C)C)C1=NCCN1C2=O
IC50 (Cavia porcellus [1]): 16.7 µg/mL (≈ 63.9 µM)

SMILES: O=C1c2[nH]nnc2N(Cc2ccc(F)cc2)C2=NCCN12
ED50 (Rattus norvegicus [5]): > 10 mg/kg
IC50 (Cavia porcellus [1]): > 200 µg/mL

SMILES: CC1CN2C(=O)c3c(ncn3C)N(Cc3ccc(Cl)cc3)C2=N1 (centres undefined)
ED50 (Rattus norvegicus [6]): 3.4 mg/kg
ED50 (Rattus norvegicus [2]): 1.1 mg/kg
ED50 (Rattus norvegicus [7]): 28.9 mg/kg
IC50 (Cavia porcellus [1]): 2.3 µg/mL (≈ 6.97 µM)

SMILES: Cn1c(N)nc2c1C(=O)N1CCN=C1N2Cc1ccc(Cl)cc1
ED50 (Rattus norvegicus [5]): > 30 mg/kg
IC50 (Cavia porcellus [1]): 4.8 µg/mL (≈ 14.5 µM)

SMILES: Cc1nc2c([nH]1)C(=O)N1CCN=C1N2CC(C)C
ED50 (Rattus norvegicus [6]): 5.4 mg/kg
IC50 (Cavia porcellus [1]): 2.8 µg/mL (≈ 11.3 µM)

SMILES: O=C1c2nc[nH]c2N(Cc2ccccc2)C2=NCCN12
ED50 (Rattus norvegicus [8]): inactive
IC50 (Cavia porcellus [1]): 22.5 µg/mL (≈ 84.2 µM)

SMILES: Oc1c2ncnc-2n(Cc2ccc(Cl)cc2)c2nccn12
ED50 (Rattus norvegicus [2]): 8.1 mg/kg
IC50 (Cavia porcellus [1]): 4.1 µg/mL (≈ 13.7 µM)

SMILES: Cn1cnc2c1C(=O)N1CCN=C1N2Cc1ccc(Cl)cc1
ED50 (Rattus norvegicus [2]): 8.8 mg/kg
ED50 (Rattus norvegicus [8]): inactive
IC50 (Cavia porcellus [1]): 2.9 µg/mL (≈ 9.18 µM)

SMILES: Cc1nc2c([nH]1)C(=O)N1CC(C)N=C1N2Cc1ccc(Cl)cc1 (centres undefined)
ED50 (Rattus norvegicus [6]): 1.23 mg/kg
ED50 (Rattus norvegicus [2]): 1 mg/kg
ED50 (Rattus norvegicus [7]): 30.2 mg/kg
IC50 (Cavia porcellus [1]): 4.4 µg/mL (≈ 13.3 µM)

SMILES: Cn1c(Br)nc2c1C(=O)N1CCN=C1N2Cc1ccc(Cl)cc1
ED50 (Rattus norvegicus [9]): inactive
IC50 (Cavia porcellus [3]): 3.9 µg/mL (≈ 9.88 µM)

SMILES: O=C([O-])c1cc(=O)c2c(OCC(O)COc3cccc4oc(C(=O)[O-])cc(=O)c34)cccc2o1.[Na+].[Na+] [CROMOLYN SODIUM]
IC50 (Rattus norvegicus [10]): 8 µM
ED50 (Rattus norvegicus [11]): 0.29 mg/kg

SMILES: CC1(C)CN2C(=O)c3[nH]cnc3N(Cc3ccc(Cl)cc3)C2=N1
ED50 (Rattus norvegicus [6]): 3 mg/kg
IC50 (Cavia porcellus [1]): 14.3 µg/mL (≈ 43.4 µM)
ED50 (Rattus norvegicus [12]): 35.3 mg/kg
